Assay results from ChEMBL document CHEMBL3580599, “Synthesis and Biological Evaluation of Novel Homoisoflavonoids for Retinal Neovascularization” (J Med Chem, 2015).
Calls of active or inactive are those of the source. The calls are words filed in the database; no cut-off is given here.

How the values were obtained:
[1] = (§1) Growth inhibition of human HREC cells assessed as reduction in cell number after 48 hrs by alamarBlue based fluorescence assay; type: functional
Summary of the method: (§2)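 Cells (2,500 per well in growth medium) were allowed 24 h, then exposed 48 h to compound over 0.5 nM–500 μM. alamarBlue was added and fluorescence read 4 h later (ex 560/em 590 nm). Dose-response curves were fitted relative to DMSO control; compounds not reducing cell number ≥50% at the top concentration were reported as GI50 >100 μM.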

[2] = tested on: HREC; assay: as §1; type: functional; summary of the method: as §2
[3] = Growth inhibition of human HUVEC cells assessed as reduction in cell number after 48 hrs by alamarBlue based fluorescence assay; summary of the method: as §2
[4] = Growth inhibition of human 92-1 cells assessed as reduction in cell number after 48 hrs by alamarBlue based fluorescence assay; type: functional; summary of the method: as §2
[5] = tested on: Y79; assay: Growth inhibition of human Y79 cells assessed as reduction in cell number after 48 hrs by alamarBlue based fluorescence assay; type: functional; conditions: Y79, 48 h; summary of the method: as §2
[6] = Selectivity ratio of GI50 for HUVEC cells to GI50 for human HREC cells; type: ADME, cell-based; conditions: HUVEC cells and HREC cells, read-out: RatioGI50
[7] = Selectivity ratio of GI50 for human Y79 cells to GI50 for human HREC cells; type: ADME, cell-based; conditions: Y79 cells and HREC cells
[8] = Selectivity ratio of GI50 for human 92-1 cells to GI50 for human HREC cells; type: ADME, cell-based; conditions: 92-1 cells and HREC cells
[9] = Induction of apoptosis in human HREC cells assessed as nuclear morphology after 8 hrs by EdU incorporation assay; type: cell-based
Summary of the method: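 HRECs (25,000) on attachment-factor-coated coverslips, 24 h growth, then 12 h in serum-free EBM-2. Incubated 8 h with 10 μM EdU plus compound at various concentrations, then processed by click chemistry with DAPI counterstain and imaged. Nuclear morphology and EdU-positive cells were scored by image analysis. n = 3, at least triplicate experiments, SEM.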

[10] = tested on: HREC; assay: Inhibition of cell migration in human HREC cells after 8 hrs scratch-wound assay; type: functional, cell-based
Summary of the method: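 HRECs (10⁵ per coated well) grown to confluence in EGM-2, starved 12 h in serum-free EBM-2, then scratched with a pipette tip and rinsed. Incubated in EGM-2 with compound at 37 °C, 5% CO₂. After 8 h, cells migrated into the scratch were counted from images.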

[11] = tested on: HREC; assay: Antiangiogenic activity in human HREC cells assessed as inhibition of tube formation after 8 hrs by matrigel assay; type: functional, cell-based
Summary of the method: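 HRECs, 7,500 per well in EGM-2, plated on Matrigel basement membrane with or without compound; after 8 h, imaged and tube length measured by image analysis.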

[12] = Induction of apoptosis in human HREC cells assessed as activated caspase 3 up to 2 uM after 4 hrs by immunofluorescence assay; type: functional
Summary of the method: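 HRECs on coated coverslips, overnight in EGM-2, then treated 4 h at indicated concentrations. Fixed in 4% paraformaldehyde, permeabilized with 0.5% Triton X-100, immunostained for activated caspase 3 and imaged by confocal microscopy. Staurosporine 1 μM served as positive control.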

[13] = Induction of apoptosis in human HREC cells up to 2 uM after 4 hrs by TUNEL assay; type: functional
Summary of the method: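 HRECs, 25,000 per coated coverslip, grown overnight in EGM-2, then 4 h in fresh medium with compound. Fixed in 4% paraformaldehyde 20 min at room temperature, permeabilized with 0.25% Triton X-100 20 min, then TUNEL-labelled with DAPI counterstain. Percent apoptotic cells counted on three low-power fields per coverslip. n = 3, SEM.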

[14] = Toxicity in human HREC cells up to 2 uM by trypan blue exclusion assay; type: cell-based
Summary of the method: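 HRECs in complete EGM-2 grown to 70% confluency, then treated 48 h with compound. After trypsinization, live and dead cells, including floating cells, were counted by Trypan blue on a hemocytometer. Viability taken as live/total cells. n = 3, triplicate experiments, SEM.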

[15] = tested on: HREC; assay: Induction of cell cycle arrest in human HREC cells assessed as cells accumulation at G2/M phase after 48 hrs by propidium iodide before flow cytometry analysis; type: functional, cell-based
Summary of the method: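 HRECs grown to 50% confluency in EGM-2, serum-starved overnight, then 48 h in fresh EGM-2 with compound. Fixed in 66% EtOH 2 h at 4 °C, stained with 20 μg/mL propidium iodide with 0.1% Triton X-100 and RNase for 30 min at 37 °C, then analysed by flow cytometry. Duplicate experiments.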

[16] = species on record: Mus musculus; assay: Inhibition of retinal neovascularization in oxygen-induced retinopathy mouse model at 1 uM in each eye relative to vehicle treated control; type: functional, organism-based
Summary of the method: (§3)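 Newborn C57BL/6 pups with nursing mother held in 75% O₂ from P7 to P12. At P12, under isoflurane, 0.5 μL of a 10 μM solution (DMSO stock diluted into PBS) was injected intravitreally into each eye, estimated to give 1 μM in vitreous. Controls got vehicle or 5 ng anti-VEGF antibody. Retinas were whole-mounted, stained with isolectin B4-Alexa 488 and imaged by confocal microscopy.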

[17] = species on record: Mus musculus; assay: Ocular toxicity in mouse model assessed as gross morphological changes in retinal vasculature at 1 uM; type: organism-based; conditions: in vivo; summary of the method: as §3

## COc1ccc(CC2COc3cc(OC)c(OC)c(OC)c3C2=O)cc1OC(=O)[C@H](Cc1ccccc1)NC(=O)OC(C)(C)C (some centres not stated)
[1]
  GI50: 0.055 µM
[2]
  inhibition: Dose-dependent effect
[3]
  GI50 at 48 h: 0.75 µM
[4]
  GI50: > 100 µM
[5]
  GI50: 12 µM
[6]
  selectivity ratio: 14
[7]
  selectivity ratio: 218
[8]
  selectivity ratio: > 1000
[9]
  Activity: Non-toxic
[10]
  inhibition: Dose-dependent effect
[11]
  inhibition: Dose-dependent effect
[12]
  Activity: <10%
[13]
  Activity: <10%
[14]
  Activity: Non-toxic
[15]
  Activity: Dose-dependent effect
[16]
  inhibition: Active
[17]
  Activity: Non-toxic
